This is a sample that favours compounds with a hit; in the whole collection about 3.6% have one here.
PAFAH2 FP inh: PAFAH2 (human) inhibition. inhibition, % at 3.39 µM. 340,000 tested, 0.99% active. recombinant PAFAH2, FP-rhodamine activity probe, fluorescence polarization;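 active means inhibition above the mean over all tested compounds plus 3 SD, cut at about 30% in these data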;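 further: inhibitors block probe labeling of enzyme so polarization drops; 0% = enzyme with DMSO and 100% = wells lacking PAFAH2 protein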
pPAFAH FP inh: pPAFAH (human) enzyme inhibition; Q13093; recombinant pPAFAH, FP-rhodamine probe fluorescence polarization; inhibition, % at 3.39 µM; 330,000 tested, 1.5% active; AID 463082;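 active means inhibition above the mean inhibition across the screen plus 3 SD, cut at about 25% in these data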;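 further: inhibitors block binding of the rhodamine activity-based probe so polarization drops; 0% = enzyme with DMSO and 100% = wells lacking pPAFAH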
VIM-2 inhibitor: inhibitors of Pseudomonas aeruginosa VIM-2 metallo-beta-lactamase. purified VIM-2, nitrocefin hydrolysis, epi-absorbance fluorescence. inhibition, % at 5.6 µM. AID 1527. 290,000 tested, 0.89% active;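 active means inhibition above the mean of all tested compounds plus 3 SD, cutoff set per screening run, cut at about 7.5% in these data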;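 further: red hydrolysis product quenches plate fluorescence so inhibitors raise well fluorescence; 0% = enzyme with DMSO and 100% = DMSO without enzyme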
PAFAH1B3 inh: inhibitors of human PAFAH1B3; Q15102; recombinant PAFAH1B3, FP-rhodamine probe, fluorescence polarization; inhibition, % at 3.39 µM; 340,000 tested, 0.28% active;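 active means inhibition above the screen-wide average of all tested compounds plus 3 SD, cut at about 25% in these data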;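 further: 0% = enzyme with DMSO only and 100% = wells lacking PAFAH1B3 protein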
Target sequence (Q15102 whole entry, looked up): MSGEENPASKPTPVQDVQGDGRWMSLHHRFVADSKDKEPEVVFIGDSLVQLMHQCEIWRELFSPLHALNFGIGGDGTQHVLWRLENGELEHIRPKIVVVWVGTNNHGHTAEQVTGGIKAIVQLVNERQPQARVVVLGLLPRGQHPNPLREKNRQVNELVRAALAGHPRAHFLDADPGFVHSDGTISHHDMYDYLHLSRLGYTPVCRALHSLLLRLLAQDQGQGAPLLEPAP
IMP-1 inhibitor: inhibitors of Pseudomonas aeruginosa IMP-1 metallo-beta-lactamase; purified IMP-1, nitrocefin hydrolysis, epi-absorbance fluorescence; inhibition, % at 5.6 µM; 290,000 tested, 0.45% active; AID 1556;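 active means inhibition above the mean plus 3 SD of all compounds in the same screening run, cut at about 4.5% in these data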;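 further: 0% = IMP-1 with DMSO and 100% = DMSO wells lacking enzyme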
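System: Purified IMP-1 | Read-out basis: Percent enzyme inhibition | Controls: IMP-1 with DMSO as 0%, enzyme-free DMSO as 100% | Replicates: One well per compound | Doses: 5.6 µM nominal single concentration | Detection: Epi-absorbance fluorescence, 480 nm excitation, 530 nm emission | Incubation: 25 °C, 15 min preincubation, 25 min reaction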
PAFAH1B2 inh: blocks human PAF acetylhydrolase 1b catalytic subunit 2. recombinant PAFAH1B2, FP-rhodamine activity probe, fluorescence polarization. inhibition, % at 3.39 µM. 340,000 tested, 1.2% active;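 active means inhibition above the mean of all tested compounds plus 3 SD, cut at about 24% in these data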;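 further: 0% = enzyme with DMSO and 100% = wells lacking PAFAH1B2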
Target sequence (P68402 whole entry, looked up): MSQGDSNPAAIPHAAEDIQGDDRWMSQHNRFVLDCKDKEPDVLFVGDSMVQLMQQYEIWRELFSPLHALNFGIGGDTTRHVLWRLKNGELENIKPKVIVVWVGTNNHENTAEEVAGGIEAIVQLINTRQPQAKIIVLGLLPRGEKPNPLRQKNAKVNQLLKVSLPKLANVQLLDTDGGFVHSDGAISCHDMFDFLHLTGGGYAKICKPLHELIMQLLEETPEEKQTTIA
Starred values were filed as active, the others as inactive; / = not tested or not shown.

SMILES	PAFAH2 FP inh	pPAFAH FP inh	VIM-2 inhibitor	PAFAH1B3 inh	IMP-1 inhibitor	PAFAH1B2 inh
N#CCCN(C(=O)COC(=O)C1CCN(S(=O)(=O)c2ccc3c(c2)OCCO3)CC1)c1ccccc1	3	13	/	12	/	3
Cc1ccc2nc(-c3ccc(NS(=O)(=O)c4c(C)n(C)c(=O)n(C)c4=O)cc3)sc2c1	1	4	2	3	0	-2
COc1ccc(NC(=O)CCn2cccc2)cc1	6	-2	-2	0	-3	1
CC(C)(C)C(=O)Nc1ccccc1N1CCN(c2ccc(F)cc2)CC1	-3	-1	0	6	1	4
COc1cc(/C=N/n2c(=S)[nH]nc(C)c2=O)cc([N+](=O)[O-])c1O	/	-3	-2	/	-4	/
CC[C@]12c3[nH]c4cc(CCC(=O)N(C)C)ccc4c3CCN1C(=O)[C@@H](CC(=O)NC/C=C(\C)CCC=C(C)C)C[C@@H]2C(=O)N1CCN(C(=O)c2ccco2)CC1	4	34*	/	7	/	4
O=c1[nH]c(=O)c2[nH]c(=S)[nH]c2[nH]1	-1	/	/	6	/	3
Cc1cc2ncn(S(=O)(=O)N3CCOCC3)c2cc1C	2	-7	0	-2	4.5*	6
COc1ccc(OC)c(/C=C2\SC(N3CCCC(C)C3)=NC2=O)c1 (configuration not stated)	-3	27*	2	17	-2	1
COc1ccc(N=Nc2ccc(O)c3ncccc23)cc1	-4	31*	1	8	-1	-3
Cc1ccc(C)c(N2CCN(C(=O)CCC(=O)Nc3nnc(C(F)(F)F)s3)CC2)c1	-5	3	-4	6	-4	3
COc1ccccc1CNC(=O)c1nn(C)c2c1CS(=O)(=O)c1ccccc1-2	11	11	-1	4	-1	9
CN1C[C@@H]2[C@@H]3C(=O)N(C)C(=O)[C@@H]3[C@](C)(C1=O)N2C(=O)c1ccc(Cl)cc1	3	/	/	4	/	-4
O=C1N[C@H](Cc2ccccc2)COC(=O)[C@@H](Cc2ccc(F)cc2)CC/C=C/C[C@H]1CC(=O)N(CCO)Cc1ccccc1	28	29*	/	-3	/	6
O=S(=O)(Cc1ccccc1)Nc1ccc(F)cc1	0	/	1	1	-2	5
N=c1c(S(=O)(=O)c2ccc(Cl)cc2)cc2c(=O)n3ccccc3nc2n1CCN1CCOCC1	7	6	5	2	-3	37*
Cc1ccn2cc(CCNS(=O)(=O)c3ccc([N+](=O)[O-])cc3)nc2c1	-3	30*	-1	11	-4	11
Cc1ccc(SCCNC(=O)c2ccc([N+](=O)[O-])c(C)c2)cc1	5	-6	2	12	2	28*
Cc1ccccc1NC1=C(Cl)C(=O)N(C2CCCCC2)C1=O	-4	-1	-2	-4	8.2*	-4
O=c1c(N2CCOCC2)nsn1Cc1ccccc1	5	-5	-3	-9	6.0*	5
Cc1cc(CNC(=O)c2cc(COc3ccc(F)c(F)c3)on2)nn1C	2	13	0	-8	-1	5
CCCCn1c(NC(=O)c2ccco2)c(S(=O)(=O)c2ccc(C)cc2)c2nc3ccccc3nc21	4	/	-1	-5	-1	1
O=C(CSc1ccc(Cl)cc1)Nc1ccc(C2SCCS2)cc1	5	6	0	6	-3	16
CC1CCN(S(=O)(=O)c2ccc(NC(=O)c3ccco3)cc2)CC1	-11	-5	-1	9	-1	27*
CC1CCN(CC(=O)Nc2ccc(S(=O)(=O)N3CCC(C)CC3)cc2)CC1	-4	-1	-2	8	-1	29*
SMILES	PAFAH2 FP inh	pPAFAH FP inh	VIM-2 inhibitor	PAFAH1B3 inh	IMP-1 inhibitor	PAFAH1B2 inh
Cc1cc(C)c(OCC(=O)OCC(=O)NC2CCC(C)CC2)c(C)c1 (configuration not stated)	-3	26*	/	3	/	6
COC(=O)C1=CN(c2cccc(C)c2)C=C(C(=O)OC)C1c1cc(OC)c(O)c([N+](=O)[O-])c1	7	29*	0	11	-1	16
COc1cc(OC)c(OC)cc1/C=C1\Oc2cc(OS(C)(=O)=O)ccc2C1=O	-2	7	0	0	1	0
CCCCNS(=O)(=O)c1cc(-c2nn(C)c(=O)c3ccccc23)ccc1C	11	4	-1	4	-2	2
O=C(CNC(c1ccccc1)c1ccccc1)NCc1ccccc1Cl	-9	3	-1	2	-2	5
O=C(CC(C(=O)c1ccccc1)c1ccccc1)c1ccccc1 (configuration not stated)	9	/	/	7	/	5
Cc1cc(NC(=O)CSc2nc3ccccc3c(=O)n2C2CCCC2)no1	-2	30*	-2	2	-3	0
O=C(NC1CC1)c1cc(Cl)nc2ccccc12	-6	/	/	-8	/	-2
COc1ccc2ccccc2c1/C=N\NC(=O)c1cccnc1	/	2	/	/	/	/
CCCCCn1c(N)c(-c2nc3ccccc3s2)c2c([N+](=O)[O-])nn(C)c(=O)c21	-2	-3	0	6	6.9*	-1
Cc1ccc(CS/C(Nc2ccccc2C)=C(\C#N)C(=O)NCc2ccco2)c(C)c1	-10	28*	0	1	-2	-2
Cc1ccc(C(=O)NCC(=O)OCC(=O)Nc2cc(S(=O)(=O)N3CCOCC3)ccc2C)cc1	2	3	/	2	/	4
CCC(=O)N(Cc1cc2ccccc2[nH]c1=O)c1ccccc1OC	2	5	0	8	-1	-1
Fc1ccc(-c2nnc(-c3ccc4ccccc4c3)o2)cc1	11	/	/	3	/	1
COc1ccc(C(=O)C2CN(c3ccccc3)CC2c2ccc(Cl)cc2)cc1 (configuration not stated)	-1	6	-1	8	-2	7
COc1ccc(-c2csc3nc(-c4cccnc4)nc(Cl)c23)cc1OC	4	-1	12*	2	-3	1
CN(Cc1ccc(OC(F)F)cc1)C(=O)c1cccc(S(=O)(=O)N2CCN(c3ccccc3)CC2)c1	0	/	/	2	/	1
Cc1ccc(NS(=O)(=O)c2ccc(C(=O)NCCN3CCOCC3)cc2)cc1	6	25*	/	3	/	7
NC(=S)NN=C1Cc2cccc3cccc1c23	-1	/	/	4	/	4
COc1cc(/C=N/n2cnnc2)ccc1OCCSc1ccc(C)cc1	0	11	-1	1	-1	24*
COc1cc(OC)c(OC)cc1/C=N/n1c(COc2ccccc2)n[nH]c1=S	1	4	-4	10	-4	4
COc1ccc(CC(=O)NCC2CCCCC2)cc1OC	-5	4	-4	6	0	1

Compound activity: PubChem BioAssay, The Scripps Research Institute Molecular Screening Center
